Calls of active or inactive are those of the source. The calls are words filed in the database; no cut-off is given here.
Legend:
Plasmodium falciparum = experiment: Antimalarial activity against mefloquine-resistant Plasmodium falciparum TM91C235 assessed as [3H]hypoxanthine incorporation after 48 hrs; assay type: functional, organism-based
In short: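 Tritiated hypoxanthine incorporation assay (Desjardins method, Milhous modification) with 48 h drug exposure. Uses P. falciparum clone TM91C235 (Southeast Asian, mefloquine-resistant). Compounds 2-fold diluted over 11 concentrations. IC50 derived by nonlinear logistic dose-response fitting, averaged where multiple runs were done.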

Plasma = experiment: (§1) Plasma protein binding in mouse at 1 ug/ml after 30 mins; assay type: ADME, cell-free; settings: 0.5 h
In short: (§2)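 Ultrafiltration on mouse plasma preincubated 15 min at 37 °C, compound spiked to 1 μg/mL final. Aliquots taken at 0 and 15 min, remainder spun through a 10 kDa filter for 30 min at 37 °C, 2850 g. Filtrate deproteinized and analysed by LC-MS/MS.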

Liver microsomes [1] = experiment: Intrinsic clearance in rat liver microsomes assessed per gram of liver at 1 uM after 60 mins at pH 7.4 by LC-MS/MS analysis; assay type: ADME, Microsome; settings: pH 7.4, 1 h
In short: (§3)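 Liver microsomes (0.5 mg protein/mL) in 50 mM potassium phosphate pH 7.4 with 1.0 μM compound at 37 °C for 60 min. Reaction started with NADP/glucose-6-phosphate/MgCl₂/G6PDH cofactor mix; solvent 1% final. LC-MS/MS read-out. CLi from first-order elimination constant by nonlinear regression, corrected for incubation volume, assuming 52.5 mg microsomal protein/g liver.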

Plasmodium berghei [2] = experiment: Antimalarial activity against Plasmodium berghei KBG173 infected in mouse assessed as increase in mouse survival time at 5 mg/kg, iv BID administered on day 3, 4 and 5 post infection relative to azithromycin; assay type: functional
In short: (§4)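 Male mice (24−30 g) inoculated intraperitoneally with 5 × 10⁶ P. berghei KBG-173-infected erythrocytes; parasitemia 1.0–3.7% by day 3. IV dosing twice daily on days 3, 4 and 5 post-infection. Read-out is the survival time of the last animal alive. Mice blood-smear negative on day 31 counted as cured; mice losing ≥20% body weight sacrificed.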

[3] = Volume of distribution at steady state in CD1 mouse at 5 mg/kg, iv; assay type: ADME, organism-based; parameters: dose 5 mg/kg, route intravenous; settings: in vivo, read-out: Vdss
In short: (§5)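 Male CD-1 mice (N = 3 per route) dosed IV at 5 mg/kg or orally at 25 mg/kg while fasted, mostly in saline (2.5 mg/mL). Tail-vein blood taken up to 24 h, cardiac puncture at 30 h. Samples hemolyzed, protein-precipitated with acetonitrile plus internal standard, analysed by positive ESI LC-MS/MS.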

[4] = (§6) Half life in CD1 mouse at 5 mg/kg, iv; assay type: ADME, organism-based; parameters: dose 5 mg/kg, route intravenous; settings: CD1, mouse, in vivo; in short: as §5
[5] = Oral bioavailability in CD1 mouse at 25 mg/kg; assay type: ADME, organism-based; settings: in vivo; in short: as §5
[6] = Clearance at steady state in CD1 mouse at 5 mg/kg, iv; assay type: ADME, organism-based; parameters: dose 5 mg/kg, route intravenous; settings: in vivo, read-out: CLss; in short: as §5
Liver = experiment: Intrinsic clearance in mouse liver microsomes assessed per gram of liver at 1 uM after 60 mins at pH 7.4 by LC-MS/MS analysis; assay type: ADME, Microsome; settings: pH 7.4, 1 h; in short: as §3
Mus musculus [7] = experiment: Unbound clearance in CD1 mouse at 5 mg/kg, iv; assay type: ADME, organism-based; parameters: dose 5 mg/kg, route intravenous; settings: in vivo
In short: (§7)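 Fraction unbound measured in mouse plasma by ultrafiltration at 1 μg/mL. Unbound clearance = blood clearance/fu, assuming blood/plasma ratio of 1. Blood clearance comes from male CD-1 mice dosed IV at 5 mg/kg, with tail-vein sampling up to 24 h and LC-MS/MS analysis.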

[8] = Fraction unbound in CD1 mouse plasma at 5 mg/kg, iv; assay type: ADME, organism-based; parameters: dose 5 mg/kg, route intravenous; in short: as §7
HepG2 = experiment: Cytotoxicity against human HepG2 cells after 24 hrs by MTS assay; assay type: cell-based; settings: HepG2, 24 h
In short: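 HepG2 cells kept in RPMI 1640 with 10% FBS plus antibiotics at 37 °C, 5% CO₂. 50 000 cells per well exposed to 10 two-fold serial dilutions for 24 h. MTS reagent then added for 2 h more, absorbance read at 490 nm, IC50 derived.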

Liver microsomes [9] = experiment: Intrinsic clearance in human liver microsomes assessed per gram of liver at 1 uM after 60 mins at pH 7.4 by LC-MS/MS analysis; assay type: ADME, Microsome; settings: pH 7.4, 1 h; in short: as §3
Plasmodium berghei [10] = experiment: Antimalarial activity against Plasmodium berghei KBG173 infected in mouse assessed as mouse survival time at 15 mg/kg, iv BID administered on day 3, 4 and 5 post infection; assay type: functional; in short: as §4
Plasmodium berghei [11] = experiment: Antimalarial activity against Plasmodium berghei KBG173 infected in mouse assessed as decrease in parasitemia at 10 mg/kg, iv BID administered on day 3, 4 and 5 post infection measured on day 31 relative to control; assay type: functional, organism-based; parameters: dose 10 mg/kg
In short: (§8)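 Male mice (24–30 g) inoculated intraperitoneally with 5 × 10⁶ P. berghei KBG-173-infected erythrocytes; parasitemia about 1.0–3.7% by day 3. Dosing twice daily on days 3–5 postinfection. Blood smears negative on day 31 counted as cured, scored as cured/total mice (5 per dose). Mice losing ≥20% body weight sacrificed.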

Mus musculus [12] = experiment: as §6; assay type: ADME, organism-based; parameters: dose 5 mg/kg, route intravenous; settings: mouse, in vivo; in short: as §5
Plasmodium berghei [13] = experiment: Antimalarial activity against Plasmodium berghei KBG173 infected in mouse assessed as cured mouse at 15 mg/kg, iv BID administered on day 3, 4 and 5 post infection measured up to day 31; assay type: functional, organism-based; parameters: dose 15 mg/kg; in short: as §8
Plasmodium berghei [14] = experiment: Antimalarial activity against Plasmodium berghei KBG173 infected in mouse assessed as cured mouse at 5 mg/kg, iv BID administered on day 3, 4 and 5 post infection measured up to day 31; assay type: functional, organism-based; parameters: dose 5 mg/kg; in short: as §8
Plasmodium berghei [15] = experiment: Antimalarial activity against Plasmodium berghei KBG173 infected in mouse assessed as mouse survival time at 5 mg/kg, iv BID administered on day 3, 4 and 5 post infection; assay type: functional; in short: as §4
[16] = as §1; assay type: ADME, cell-free; settings: read-out: PPB (converted); in short: as §2

CC[C@H]1OC(=O)[C@H](C)[C@@H](O[C@H]2C[C@@](C)(OC)[C@@H](O)[C@H](C)O2)[C@H](C)[C@@H](O[C@@H]2O[C@H](C)C[C@H](N(C)C)[C@H]2O)[C@](C)(O)C[C@@H](C)CN(CCCNC(=O)CCc2ccccc2)[C@H](C)[C@@H](O)[C@]1(C)O
IC50 (Plasmodium falciparum): 70 nM | PPB (Plasma): 43% | CLint (Liver microsomes [1]): < 0.6 mL/min/g | Survival (Plasmodium berghei [2]): -12 days | Vd [3]: 5 L/kg | half-life [4]: 414 min | bioavailability [5]: 12.7% | clearance [6]: 23.3 mL/min/kg | CLint (Liver): < 0.6 mL/min/g | CL free (Mus musculus [7]): 54 mL/min/kg | fraction unbound [8]: 0.43 | IC50 (HepG2): > 50 µM | CLint (Liver microsomes [9]): < 0.6 mL/min/g

CC[C@H]1OC(=O)[C@H](C)[C@@H](O[C@H]2C[C@@](C)(OC)[C@@H](O)[C@H](C)O2)[C@H](C)[C@@H](O[C@@H]2O[C@H](C)C[C@H](N(C)C)[C@H]2O)[C@](C)(O)C[C@@H](C)CN(C)[C@H](C)[C@@H](O)[C@]1(C)O [AZITHROMYCIN]
Survival (Plasmodium berghei [10]): 19 days | Vd [3]: 8.8 L/kg | Activity (Plasmodium berghei [11]): inactive | t1/2 (Mus musculus [12]): 8.3 h | bioavailability [5]: 72% | clearance [6]: 16 mL/min/kg | Activity (Plasmodium berghei [13]): inactive | CL free (Mus musculus [7]): 23.2 mL/min/kg | Activity (Plasmodium berghei [14]): inactive | Survival (Plasmodium berghei [15]): 17 days | fraction unbound [8]: 0.69 | IC50 (HepG2): > 50 µM

CC[C@H]1OC(=O)[C@H](C)[C@@H](O[C@H]2C[C@@](C)(OC)[C@@H](O)[C@H](C)O2)[C@H](C)[C@@H](O[C@@H]2O[C@H](C)C[C@H](N(C)C)[C@H]2O)[C@](C)(O)C[C@@H](C)CN(CCCNc2ccnc3ccccc23)[C@H](C)[C@@H](O)[C@]1(C)O
IC50 (Plasmodium falciparum): 25 nM | PPB (Plasma): 43% | CLint (Liver microsomes [1]): < 0.6 mL/min/g | Survival (Plasmodium berghei [2]): 3 days | Vd [3]: 4.9 L/kg | half-life [4]: 864 min | bioavailability [5]: 1.7% | clearance [6]: 7.7 mL/min/kg | CLint (Liver): < 0.6 mL/min/g | CL free (Mus musculus [7]): 20 mL/min/kg | fraction unbound [8]: 0.39 | IC50 (HepG2): > 50 µM | CLint (Liver microsomes [9]): < 0.6 mL/min/g

CC[C@H]1OC(=O)[C@H](C)[C@@H](O[C@H]2C[C@@](C)(OC)[C@@H](O)[C@H](C)O2)[C@H](C)[C@@H](O[C@@H]2O[C@H](C)C[C@H](N(C)C)[C@H]2O)[C@](C)(O)C[C@@H](C)CN(CCCNCc2ccnc3ccccc23)[C@H](C)[C@@H](O)[C@]1(C)O
IC50 (Plasmodium falciparum): 165 nM | fraction unbound at 0.5 h, 1 ug/ml [16]: 0.57 | CLint (Liver microsomes [1]): < 0.6 mL/min/g | Survival (Plasmodium berghei [2]): 3 days | Vd [3]: 4.9 L/kg | half-life [4]: 522 min | bioavailability [5]: 19.5% | clearance [6]: 10.2 mL/min/kg | CLint (Liver): < 0.6 mL/min/g | CL free (Mus musculus [7]): 18 mL/min/kg | fraction unbound [8]: 0.57 | IC50 (HepG2): > 50 µM | CLint (Liver microsomes [9]): < 0.6 mL/min/g

Reference: ChEMBL document CHEMBL2029228, “Antimalarial activity of 9a-N substituted 15-membered azalides with improved in vitro and in vivo activity over azithromycin” (J Med Chem, 2012)
